The test system of assay [1] is eIF-2-alpha kinase GCN2 (Homo sapiens), Q9P2K8 [S808G]. The experiment in a line: Binding affinity to wild-type human partial length GCN2 kinase domain 2 (R585 to T1018 residues) S808G mutant expressed in bacterial expression system assessed as residual binding level at 1 uM by Kinomescan method relative to control.
For assay [2], the target named is Serine/threonine-protein kinase VRK2 (Homo sapiens) (UniProt Q86Y07). Put plainly: Binding affinity to wild-type human partial length VRK2 (M1 to T336 residues) expressed in mammalian expression system assessed as residual binding level at 1 uM by Kinomescan method relative to control. The procedure, abridged:
(§1)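 Active site-directed competition binding panel (KinomeScan, 468 kinases). Test compound at 1 μM. Read-out is kinase binding remaining versus DMSO control, expressed as percent of control. Scores above 35% are treated as weak binding.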

In assay [3] the target is Mast/stem cell growth factor receptor Kit (Homo sapiens) (UniProt P10721). The experiment in a line: Binding affinity to wild-type human partial length autoinhibited KIT (Y545 to D952 residues) expressed in mammalian expression system assessed as residual binding level at 1 uM by Kinomescan method relative to control.
Assay [4] has as its target Mitogen-activated protein kinase kinase kinase kinase 2 (Homo sapiens) (UniProt Q12851). The experiment in a line: Binding affinity to wild-type human partial length MAP4K2 (M1 to G318 residues) expressed in mammalian expression system assessed as residual binding level at 1 uM by Kinomescan method relative to control.
Assay [5] deals with Dual specificity testis-specific protein kinase 1 (Homo sapiens) (UniProt Q15569). Put plainly: Binding affinity to wild-type human full length TESK1 (R37 to S626 residues) expressed in bacterial expression system assessed as residual binding level at 1 uM by Kinomescan method relative to control.
Assay [6] has as its target Dual specificity protein kinase CLK3 (Homo sapiens) (UniProt P49761). Put plainly: Binding affinity to wild-type human full length CLK3 (M1 to R490 residues) expressed in bacterial expression system assessed as residual binding level at 1 uM by Kinomescan method relative to control. Summed up:
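Active-site-directed KinomeScan competition binding panel covering 468 kinases, compound tested at 1 μM. Each readout is the kinase signal remaining with compound, expressed as a percentage of the DMSO control. […]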

Assay [7] concerns the target Serine/threonine-protein kinase Nek7 (Homo sapiens) (UniProt Q8TDX7). The experiment in a line: Binding affinity to wild-type human full length NEK7 (M1 to S302 residues) expressed in bacterial expression system assessed as residual binding level at 1 uM by Kinomescan method relative to control. The procedure, abridged:
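Active-site-directed competition binding panel (KinomeScan) covering 468 kinases. Test agent was screened at 1 μM. The read-out is the remaining kinase signal expressed relative to a DMSO control. Scores above 35%, taken as weak binding, were not reported.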

In assay [8] the target is Serine/threonine-protein kinase Chk2 (Homo sapiens) (UniProt O96017). Put plainly: Binding affinity to wild-type human partial length CHEK2 (S253 to E574 residues) expressed in bacterial expression system assessed as residual binding level at 1 uM by Kinomescan method relative to control. Summed up: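 KinomeScan, an active site-directed competition binding panel of 468 kinases. The test compound was at 1 μM. The readout is remaining kinase binding as a percentage of the DMSO control. Scores above 35% were treated as weak binding and not listed.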

Assay [9] deals with Tyrosine-protein kinase ABL1 (Homo sapiens), P00519 [F317L]. Put plainly: Binding affinity to human non-phosphorylated ABL1 F317L mutant (S229 to K512 residues) expressed in mammalian expression system assessed as residual binding level at 1 uM by Kinomescan method relative to control. Summed up:
(§2)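 KinomeScan active site-directed competition binding panel (468 kinases), compound tested at 1 μM. Result expressed as remaining kinase signal versus DMSO control (percent of control).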

The target in assay [10] is Serine/threonine-protein kinase PLK1 (Homo sapiens) (UniProt P53350). The experiment in a line: Binding affinity to wild-type human partial length PLK1 (A33 to F325 residues) expressed in mammalian expression system assessed as residual binding level at 1 uM by Kinomescan method relative to control.
Assay [11] deals with Serine/threonine-protein kinase D3 (Homo sapiens) (UniProt O94806). The experiment in a line: Binding affinity to wild-type human partial length PRKD3 (S543 to E863 residues) expressed in bacterial expression system assessed as residual binding level at 1 uM by Kinomescan method relative to control. Summed up:
(§3)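 Active-site-directed competition binding panel of 468 kinases (KinomeScan), compound at 1 μM. The read-out is kinase remaining bound, given as a percentage of the DMSO control. […]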

The target in assay [12] is Protein kinase C iota type (Homo sapiens) (UniProt P41743). Put plainly: Binding affinity to wild-type human partial length PRKCI (H215 to V587 residues) expressed in mammalian expression system assessed as residual binding level at 1 uM by Kinomescan method relative to control. Summed up:
as §3

Assay [13] deals with MAP kinase-activated protein kinase 2 (Homo sapiens) (UniProt P49137). The experiment in a line: Binding affinity to wild-type human partial length MAPKAPK2 (V48 to D345 residues) expressed in bacterial expression system assessed as residual binding level at 1 uM by Kinomescan method relative to control.
Assay [14] has as its target Serine/threonine-protein kinase DCLK3 (Homo sapiens) (UniProt Q9C098). The experiment in a line: Binding affinity to wild-type human partial length DCAMKL3 (E140 to V628 residues) expressed in bacterial expression system assessed as residual binding level at 1 uM by Kinomescan method relative to control.
For assay [15], the system named is Phosphatidylinositol 4,5-bisphosphate 3-kinase catalytic subunit alpha isoform (Homo sapiens), P42336 [I800L]. Put plainly: Binding affinity to human partial length PIK3CA I800L mutant (R108 to N1068 residues) expressed in mammalian expression system assessed as residual binding level at 1 uM by Kinomescan method relative to control. Summed up:
as §2

Assay [16] addresses Proto-oncogene tyrosine-protein kinase receptor Ret (Homo sapiens) (UniProt P07949). The experiment in a line: Binding affinity to wild-type human partial length RET (E713 to D1014 residues) expressed in bacterial expression system assessed as residual binding level at 1 uM by Kinomescan method relative to control.
The target in assay [17] is Serine/threonine-protein kinase WNK1 (Homo sapiens) (UniProt Q9H4A3). Put plainly: Binding affinity to wild-type human partial length WNK1 (Q194 to A490 residues) expressed in mammalian expression system assessed as residual binding level at 1 uM by Kinomescan method relative to control.
The target in assay [18] is Serine/threonine-protein kinase Sgk3 (Homo sapiens) (UniProt Q96BR1). Put plainly: Binding affinity to wild-type human partial length SGK3 (M119 to L496 residues) expressed in mammalian expression system assessed as residual binding level at 1 uM by Kinomescan method relative to control. The procedure, abridged: as §1
The target of assay [19] is Tyrosine-protein kinase ZAP-70 (Homo sapiens) (UniProt P43403). The experiment in a line: Binding affinity to wild-type human partial length ZAP70 (D20 to G299 residues) expressed in mammalian expression system assessed as residual binding level at 1 uM by Kinomescan method relative to control.
Assay [20] has as its target Serine/threonine-protein kinase pim-1 (Homo sapiens) (UniProt P11309). Put plainly: Binding affinity to wild-type human partial length PIM1 (A15 to K313 residues) expressed in bacterial expression system assessed as residual binding level at 1 uM by Kinomescan method relative to control.

As for `C=CC(=O)Nc1ccccc1Nc1nc(Nc2ccc(N3CCN(C)CC3)cc2)ncc1C(=O)Nc1c(C)cccc1Cl`, the Activity in [1] came out at 87%; in assay [2], 71%; in [3] it was 92%; in assay [4] it was 100%; in assay [5], 100%; in assay [6], 100%. Further, the Activity in assay [7] was 100%; in assay [8], 90%; in [9] it was 0.9%; in assay [10] it was 100%; in [11], 99%; in [12], 94%. Further, the Activity is 100% in [13]; 100% in assay [14]; 86% in [15]; 100% in [16]; 100% in assay [17]; 86% in assay [18]. Also, the Activity in [19] and in assay [20] was 100% in each case.

For the origin of these results see ChEMBL document CHEMBL4354843, “Structure-Based Design of a Potent and Selective Covalent Inhibitor for SRC Kinase That Targets a P-Loop Cysteine” (J Med Chem, 2020).
